This note sets out measurements from ChEMBL document CHEMBL3865834, “Dihydrobenzofuran Neolignanamides: Laccase-Mediated Biomimetic Synthesis and Antiproliferative Activity” (J Nat Prod, 2016).

Data set [1] can be described thus: Growth inhibition of human Caco2 cells measured after 72 hrs by MTT assay. The class given is functional. The conditions noted are these: Caco-2, 72 h. The method, boiled down: (§1)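 Cells plated at (2.5−3.0) × 10^3 per 0.33 cm2, treated after 24 h with 0.01−100 μM (final) for 3 days at 37 °C, 5% CO2; controls got 0.5−1% DMSO. MTT read at 570 nm, 6−8 wells per value.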
(Formazan colour is commonly taken as a measure of viable cells.)

A short description of data set [2]: Growth inhibition of human MCF7 cells measured after 72 hrs by MTT assay. The class given is functional. The conditions noted are these: MCF7, 72 h. The procedure, abridged:
as §1

Data set [3] can be described thus: Growth inhibition of human PC3 cells measured after 72 hrs by MTT assay. The class given is functional. The following applies: PC-3, 72 h. The procedure, abridged:
as §1

Data set [4] is described as follows: Cell cycle arrest in human Caco2 cells assessed as accumulation at sub-G1 phase at 100 uM measured after 24 to 36 hrs by propidium iodide staining-based flow cytometry. The format is functional. The following applies: Caco-2. The procedure, abridged:
(§2)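 Caco-2 cells grown in six-well plates, treated 24–36 h, compared with vehicle-treated cells. Harvested by trypsinization, PBS-washed, fixed in 70% ethanol at 4 °C for at least 30 min. Then RNase A for 1 h at 37 °C, propidium iodide (final 50 μg/mL) for 1 h at 37 °C, and analysed by flow cytometry. Means of three independent experiments.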
(Flow cytometry measures light scatter and fluorescence of single cells or particles in a stream.)

A short description of data set [5]: Cell cycle arrest in human Caco2 cells assessed as accumulation at G0/G1 phase at 100 uM measured after 24 to 36 hrs by propidium iodide staining-based flow cytometry (reference value: 51.1%). The format is functional. The following applies: Caco-2. The procedure, abridged:
as §2

A short description of data set [6]: Cell cycle arrest in human Caco2 cells assessed as accumulation at S-phase at 100 uM measured after 24 to 36 hrs by propidium iodide staining-based flow cytometry (reference value: 18 to 19.5%). The conditions noted are these: Caco-2. The format is functional. The procedure, abridged: as §2
A short description of data set [7]: Cell cycle arrest in human Caco2 cells assessed as accumulation at G2-phase at 100 uM measured after 24 to 36 hrs by propidium iodide staining-based flow cytometry (reference value: 28%). The conditions noted are these: Caco-2. The class given is functional. The procedure, abridged: as §2
The test system of data set [8] is Caco-2. The experiment in a line: Induction of apoptosis in human Caco2 cells assessed as viable cells at 100 uM measured after 24 hrs by Alexa Fluor 488 Annexin V/propidium iodide staining-based flow cytometry (reference value: 95.1%). The conditions noted are these: Caco-2, 24 h, read-out: Activity. The format is functional.
Data set [9] relates to Caco-2. Briefly: Induction of apoptosis in human Caco2 cells assessed as early apoptotic cells at 100 uM measured after 24 hrs by Alexa Fluor 488 Annexin V/propidium iodide staining-based flow cytometry (reference value: 3.9%). The class given is functional.
The test system of data set [10] is Caco-2. The experiment in a line: Induction of apoptosis in human Caco2 cells assessed as late apoptotic cells at 100 uM measured after 24 hrs by Alexa Fluor 488 Annexin V/propidium iodide staining-based flow cytometry (reference value: 1.8%). The format is functional.
The subject of data set [11] is Caco-2. The experiment in a line: Induction of apoptosis in human Caco2 cells assessed as necrotic cells at 100 uM measured after 24 hrs by Alexa Fluor 488 Annexin V/propidium iodide staining-based flow cytometry (reference value: […]). The class given is functional.
Data set [12] can be described thus: Lipophilicity of the compound assessed as capacity factor by HPLC analysis. The format is physicochemical. The method, boiled down: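 Reversed-phase C18 HPLC (4.6 × 250 mm, 5 μm), 1 mL/min, acidified acetonitrile gradient 20→80% B over 30 min, diode-array detection. Capacity factor K = (tR − t0)/t0, where t0 is the retention time of the AA standard.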

For the compound `O=c1[nH]cc(F)c(=O)[nH]1` [FLUOROURACIL], the GI50 (usually the concentration that inhibits growth by half) in [1] fell in the range of 3.3 to 4.2 µM; in [2], 3.6 to 3.8 µM; in data set [3] it was 4.1 to 6.3 µM. The Activity in data set [4] is 10.4%; in data set [5], 50.1%; in data set [6], 37.5 to 39.8%; in data set [7], 1.9%; in the data set with Caco-2 [9], 56.2%; in the data set on Caco-2 [10], 5.3%. For the same compound, the Activity with Caco-2 [11] was 0.3%. Moreover, in the data set on Caco-2 [8], the viability at 100 µM was determined as 36.8%.

`COc1cc([C@@H]2Oc3c(OC)cc(/C=C/C(=O)NCc4cc(OC)c(OC)c(OC)c4)cc3[C@H]2C(=O)NCc2cc(OC)c(OC)c(OC)c2)ccc1O` (racemic): the K in data set [12] is recorded as 6.32.

Regarding `Cc1ccc(CNC(=O)/C=C/c2ccc3c(c2)[C@@H](C(=O)NCc2ccc(C)cc2)[C@H](c2ccc(O)cc2)O3)cc1` (racemic), the K in data set [12] is given as 8.36.

For the compound `COc1cc(CNC(=O)/C=C/c2cc(O)c3c(c2)[C@@H](C(=O)NCc2cc(OC)c(OC)c(OC)c2)[C@H](c2ccc(O)c(O)c2)O3)cc(OC)c1OC` (racemic), the K in data set [12] is listed as 5.69.

Consider `COc1cc([C@@H]2Oc3c(OC)cc(/C=C/C(=O)NCc4ccc(C)cc4)cc3[C@H]2C(=O)NCc2ccc(C)cc2)ccc1O` (racemic), for which, in data set [12], the K came to 8.45.

For `O=C(/C=C/c1ccc2c(c1)[C@@H](C(=O)NCCc1ccc(O)cc1)[C@H](c1ccc(O)cc1)O2)NCCc1ccc(O)cc1` (racemic), the 50% growth inhibitory concentration (GI50) in data set [1] amounted to 28.9 µM; in data set [2], 33.2 µM; in data set [3], 26 µM. In data set [12], the K was found to be 5.2.

`O=C(/C=C/c1cc(O)c2c(c1)[C@@H](C(=O)NCCc1ccc(O)cc1)[C@H](c1ccc(O)c(O)c1)O2)NCCc1ccc(O)cc1` (racemic): the GI50 in data set [1] was greater than 10 µM; in [2] it was 39.7 µM; in data set [3] it was 66 µM. Also, the K in data set [12] is recorded as 0.56.

On to `Cc1ccc(CNC(=O)/C=C/c2cc(O)c3c(c2)[C@@H](C(=O)NCc2ccc(C)cc2)[C@H](c2ccc(O)c(O)c2)O3)cc1` (racemic), for which the K in [12] is recorded as 7.89.

On to `COc1cc([C@@H]2Oc3c(OC)cc(/C=C/C(=O)NCCc4ccc(O)cc4)cc3[C@H]2C(=O)NCCc2ccc(O)cc2)ccc1O` (racemic) [GROSSAMIDE], for which the GI50 in data set [1] is greater than 100 µM; in data set [2], 24 µM; in data set [3], 21 µM. Also, in data set [12], the K is on record as 2.32.

Regarding `COc1cc(CNC(=O)/C=C/c2ccc3c(c2)[C@@H](C(=O)NCc2cc(OC)c(OC)c(OC)c2)[C@H](c2ccc(O)cc2)O3)cc(OC)c1OC` (racemic), the K in data set [12] is recorded as 6.35.
